Measured values pooled from the literature.
Protocols differ between the studies behind these lines.
Cell line: A549
Read-out: cell growth or viability

SMILES | technique | time | IC50
CC(C)[C@H](NC(=O)[C@H](Cc1c[nH]cn1)NC(=O)[C@H](Cc1c[nH]c2ccccc12)NC(=O)[C@H](Cc1c[nH]cn1)NC(=O)[C@H](C)NC(=O)[C@H](CCCCN)NC(=O)[C@H](Cc1c[nH]c2ccccc12)NC(=O)[C@H](Cc1c[nH]c2ccccc12)NC(=O)[C@H](CCCNC(=N)N)NC(=O)[C@H](Cc1c[nH]c2ccccc12)NC(=O)[C@H](CCCNC(=N)N)NC(=O)[C@@H](N)CCCNC(=N)N)C(=O)N[C@@H](Cc1c[nH]c2ccccc12)C(N)=O | MTT | 24 h | 240 µM
CC(C)[C@@H]1NC(=O)[C@@H](CCCNC(=N)N)NC(=O)[C@H]([C@@H](C)O)NC(=O)[C@@H](CCN)NC(=O)[C@H](Cc2ccccc2)NC(=O)[C@@H](Cc2ccccc2)NC1=O | ATP luminescence |  | > 100 µM
c1ccc([Se][Au]=[c]2n(C3CCCCC3)ccn2C2CCCCC2)cc1 | crystal violet |  | 0.9 µM
[C-]#[O+].[C-]#[O+].[C-]#[O+].[C-]#[O+].[C-]#[O+].[C-]#[O+].[C-]#[O+].[C-]#[O+].[C-]#[O+].[C-]#[O+].[Mn].[Mn] | MTT | 48 h | 20.9 µM
CC(C)C[C@H](NC(=O)[C@@H]1CCCN1C(=O)[C@H](Cc1ccc(O)cc1)NC(=O)[C@H](CCCCN)NC(=O)[C@H](CCCCN)NC(=O)[C@H](CS)NC(=O)[C@H](CC(C)C)NC(=O)[C@H](CCCCN)NC(=O)[C@H](CCCCN)NC(=O)[C@H](Cc1ccccc1)NC(=O)[C@H](CC(C)C)NC(=O)[C@H](CCCCN)NC(=O)[C@@H](N)CCCNC(=N)N)C(N)=O | MTT | 24 h | 258 µM
CC1=CC(=O)c2c(O)cccc2C1=O | MTT |  | 13.6 µM
N.N.O=C([O-])C1(C(=O)[O-])CCC1.[Pt+2] | MTT | 48 h | 197 µM
CC[C@@]1(O)C(=O)OCc2c1cc1n(c2=O)Cc2cc3ccccc3nc2-1 | SRB | 48 h | 0.06 µM
O=C1c2ccccc2-c2c3c(cc4ccnc1c24)OCO3 | MTT | 75 h | 19.8 µM
COC(=O)c1cc(C(C)=NNc2nc(-c3ccc(S(=O)(=O)F)cc3)cs2)ccc1O | MTT | 96 h | 65 µM
CC[C@H](C)[C@H](NC(=O)[C@H](CC(C)C)NC(=O)[C@H](CCCCN)NC(=O)[C@H](CCCCN)NC(=O)[C@H](CC(C)C)NC(=O)[C@H](CCCNC(=N)N)NC(=O)[C@H](CCCCN)NC(=O)[C@@H](N)CC(C)C)C(=O)N[C@@H](CCCCN)C(=O)N[C@@H](CCCCN)C(=O)N[C@@H](CC(C)C)C(=O)N[C@@H](CCCNC(=N)N)C(=O)N[C@@H](CCCCN)C(N)=O | MTT | 24 h | 100 µM
